Most compounds without a hit are left out; they make up all but 1% or so of the library.
T cell HTS: T cell immune modulators affecting CD8 T cell-vesicle binding; 2C CD8+ T cell-vesicle binding, flow cytometry; stronger effect = lower value; response (vesicle binding), % at 7 µM; 330,000 tested, 0.068% active;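 active means response, share of CD8 T cells binding vesicles, and their 90th percentile fluorescence all below set limits, cut at about 80% in these data, passing the limit was not always enough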;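 further: values below 100% mean blocked vesicle binding to the CD8+ T cells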
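material = purified 2C TCR transgenic mouse naive CD8+ T cells | controls = Unloaded micro-vesicles (low), QL9 vesicles with 0.7% DMSO (high) | detection = cytometric PE anti-B7-1 and Alexa647 anti-CD8 signals after 1% paraformaldehyde fixation | incubation = binding step 1.5 h, 37 °C, antibody labelling 20 min, ice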
NALP1 yeast inh: blocks the NALP1 inflammasome reconstituted in yeast | S. cerevisiae NALP1/ASC/caspase-1 growth, X-gal OD620, 72 h | inhibition, % at 10 µM | 280,000 tested, 0.61% active | AID 2071; in the data active means inhibition mostly above about 24%, no sharp cut-off; inactive means mostly below about 32%
NALP3 yeast inh: NALP3 inhibition in yeast; 330,000 tested, 0.39% active; Yeast reconstituted NLRP3/ASC/caspase-1, beta-gal luminescence, 24 h; inhibition, % at 10 µM;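 active means inhibition of 50% or more; inactive means inhibition below 50%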
Bfl-1 A1 inh: inhibitors of the anti-apoptotic protein A1, read as caspase activation | MEF A1-2A-BIM cells, Caspase-Glo 3/7 luminescence, 3 h; percent of clofoctol response, vehicle zero | caspase activation, % (concentration not given with the values) | 330,000 tested, 0.066% active | AID 2462;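 active means over half of replicate activation scores above 10%, or exactly half above 10 with the replicate mean above 10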
Of the large screens only hits and unclear results are named; the others gave an inactive call.

CSc1ccc(/C=N/N(C)S(=O)(=O)c2ccc(C)cc2)cc1	Bfl-1 A1 inh inconclusive
CC(C)(C)C(=O)COC(=O)c1ccccc1O	NALP1 yeast inh 37
COc1ccc(NC(=O)CC2C(=O)Nc3ccccc3N2CC(=O)N2CCCC2)cc1 (stereo not given)	none (no result: NALP1 yeast inh)
Cc1cccc(C)c1N/C=C/c1onc(C)c1[N+](=O)[O-]	none
O=c1[nH]nc(-c2ccccc2)c2ccccc12	none
Nc1cc(C(=O)OCC(=O)c2ccc(CC(=O)N3CCOCC3)s2)ccc1Cl	T cell HTS 0.0 (no result: NALP1 yeast inh)
C[C@H](CO)N1C[C@H](C)[C@@H](CN(C)C(=O)Nc2ccc(C(F)(F)F)cc2)Oc2c(NS(=O)(=O)c3ccccc3)cccc2C1=O	none (no result: NALP1 yeast inh)
CC(C)c1ccc(NC(=S)NNC(=O)c2cccnc2)cc1	none
Cc1c(CC(=O)O)c(=O)oc2c(C)c(OCc3nn[nH]n3)ccc12	NALP1 yeast inh 37
Cn1c(-c2ccccc2)cc2ccccc21	none
CCOc1ccc(N2C(=O)CC(N)C2=O)cc1 (stereo not given)	NALP1 yeast inh 94
CCOC(=O)c1ccc(N2C(=O)CC(N3CCCC(C)C3)C2=O)cc1 (stereo not given)	NALP1 yeast inh 105
Cc1ccn2cc(-c3ccc(NC(=O)c4ccco4)cc3)nc2c1	NALP1 yeast inh 46
Cc1ccc(Cn2c(CCNc3nc(-c4ccc(Cl)c([N+](=O)[O-])c4)cs3)nc3cc(C(=O)NCCCO)ccc32)cc1	none (no result: NALP1 yeast inh)
COc1ccccc1CN1CCN(Cc2nc(-c3cccs3)no2)CC1	NALP1 yeast inh 22
Cc1ccc(S(=O)(=O)NCc2ccccc2)cc1C(=O)N1CCN(S(=O)(=O)c2ccccc2)CC1	none (no result: T cell HTS, NALP1 yeast inh, Bfl-1 A1 inh)
CCC1(CC)C(=O)N(C)C(=O)NC1=Nc1ccc(OC)cc1	NALP1 yeast inh 41
C=CCOc1nc2c(c(=O)n(C)c(=O)n2C)n1Cc1ccccc1	none
O=C(NCCCNC(=O)c1cnccn1)c1ccc(Br)cc1	none
CCOC(=O)C(NS(=O)(=O)c1ccccc1)(C(F)(F)F)P(=O)(OCC(C)C)OCC(C)C (stereo not given)	NALP1 yeast inh 34
O=C(O)C1=C[C@H](c2ccc(C(F)(F)F)cc2)C[C@H](OCc2ccc(CO)cc2)O1	NALP1 yeast inh 22
CC(=O)N1N=C(c2ccc(C(C)(C)C)cc2)OC1(C)C	none
O=S(=O)(c1cccs1)N1CCN(c2ccc(O)cc2)CC1	NALP1 yeast inh 35
Cc1oc2cc(O)ccc2c(=O)c1Oc1ccc2ccccc2c1	NALP1 yeast inh 32
Cc1onc(-c2ccccc2)c1C(=O)Nc1ccnn1C1CCCCC1	NALP1 yeast inh 32
O=C(CSc1nccc(=O)[nH]1)NCc1ccco1	NALP1 yeast inh 43
O=C(Nc1ccccc1Cl)c1cc[n+]([O-])cc1	none
CCOc1ccc(NC(=O)C2CCN(S(=O)(=O)c3cccs3)CC2)cc1	NALP1 yeast inh 39
Cc1ccc(S(=O)(=O)N2CCN(C(=O)COC(=O)/C=C/c3ccccc3[N+](=O)[O-])CC2)c(C)c1	none (no result: NALP1 yeast inh)
CC(=O)c1cc(F)c(N2CCCC2)cc1C	none
O=C(Nc1ccccc1N1CCCCC1)c1ccc(Cl)cc1	Bfl-1 A1 inh 7.3
COc1cccc(NC(=O)Nc2ccc3nc(C)c(C)nc3c2)c1	T cell HTS 73
CCC(Oc1ccccc1)C(=O)Nc1ccc(S(=O)(=O)Nc2cc(C)on2)cc1 (stereo not given)	none
CCN(CC)C(=O)c1sc(NC(=O)Cc2ccc(OC)cc2)c(C#N)c1C	NALP1 yeast inh 43
COc1ccc(CS(=O)(=O)CC(C)(O)c2ccccc2Cl)cc1 (stereo not given)	none
O=C(CSc1n[nH]c(-c2ccc(Br)cc2)n1)N1CCOCC1	none (no result: NALP1 yeast inh)
CCc1nnc(NC(=O)CSc2nc(-c3ccccc3)cc(-c3ccc(F)cc3)c2C#N)s1	Bfl-1 A1 inh 7.1
CC1CN(S(=O)(=O)c2ccc(C(=O)N(C)C3CCCCC3)cc2)CC(C)O1 (stereo not given)	none (no result: NALP1 yeast inh)
C=CCn1c(NC(C)c2cc(Cl)ccc2O)nc2ccccc21 (stereo not given)	NALP1 yeast inh 47
COc1ccc2nc(C)cc(N3CCN(S(=O)(=O)c4ccccc4F)CC3)c2c1	none (no result: NALP1 yeast inh)
Cc1ccc(N(C(C)C(=O)O)S(=O)(=O)c2c(C)[nH]c(=O)[nH]c2=O)cc1 (stereo not given)	NALP1 yeast inh 42
Cc1cccc(C(=O)Nc2cc(S(=O)(=O)N3CCOCC3)ccc2N2CCCC2)c1	none (no result: T cell HTS, NALP1 yeast inh, Bfl-1 A1 inh)
O=C(CCN1CCN(Cc2ccccc2)CC1)NNC(=O)Nc1cccc([N+](=O)[O-])c1	NALP1 yeast inh 26
OC(CN1C2=NCCCN2c2ccccc21)c1ccc2c(c1)OCO2 (stereo not given)	none
COc1ccc(CCNC(=O)c2cc(S(=O)(=O)N3CCOCC3)ccc2F)cc1	none (no result: NALP1 yeast inh)
CCOC(=O)c1sc(NC(=O)CSc2ncn[nH]2)c(C#N)c1C	T cell HTS 15
CCOC(=O)c1ccc(NC(=S)N(CCCN2CCCCC2)Cc2ccco2)cc1	NALP1 yeast inh 44
NCCCCCc1nnc(SCc2ccc(Cl)cc2Cl)o1	none
Cc1cc(OCc2cc(C(=O)N(Cc3nccn3C)C(C)C)no2)cc(C)c1Cl	none
CCN(CC)c1ccc(NC(=O)c2cccc(C)c2OC)c(C)c1	NALP1 yeast inh 29
Cc1ccc(OC(=S)Nc2ccc(O)cc2)cc1	NALP1 yeast inh 69
Cc1ccc(C2(c3ccc(C)cc3)CC2C(=O)Nc2ccc([N+](=O)[O-])cc2O)cc1 (stereo not given)	Bfl-1 A1 inh 27
Cn1c(N)c(C(C[N+](=O)[O-])c2c(F)cccc2Cl)c(=O)n(C)c1=O (stereo not given)	NALP1 yeast inh 44
Cc1cc(N2CCN(C)CC2)nc2ccc(NC(=O)c3ccc(Br)o3)cc12	NALP1 yeast inh 38
C/C(=N/NS(=O)(=O)c1cc(C)ccc1C)c1ccc2c(c1)OCO2	none
CCCn1c(SCc2nc3ccccc3s2)n[nH]c1=O	NALP1 yeast inh 33
Cc1ccc(S(=O)(=O)CCC(=O)Nc2nc(C(C)(C)C)cs2)cc1	none
Clc1cccc2c1Sc1ccccc1CC2N1CCNCC1 (stereo not given)	NALP1 yeast inh 74
O=C(c1nnsc1S(=O)c1ccc(Cl)cc1)N1CCOCC1 (stereo not given)	NALP1 yeast inh 67 (no result: T cell HTS, Bfl-1 A1 inh)
O=C1c2ccsc2SCCN1Cc1cccc(F)c1	none
O=C(N/N=C/c1ccc2c(c1)OCO2)c1cc2ccccc2o1	none
Cc1cc(Cl)c2oc(C(=O)N(C)Cc3cc(C)[nH]n3)c(C)c2c1	none
O=C(CCN1CCN(Cc2ccccc2)CC1)NNC(=O)Nc1cccc(Cl)c1	none
O=C(COc1ccc(S(=O)(=O)N2CCOCC2)cc1)NC1CCCCC1	none (no result: NALP1 yeast inh, NALP3 yeast inh)
Clc1ccc2c(N/N=C/c3cccc(Br)c3)ccnc2c1	NALP1 yeast inh 47 (no result: NALP3 yeast inh)
COC(=O)c1c(NC(=O)c2ccco2)sc(C)c1C	none
CCCNC(=O)c1ccc2c(c1)nc(C)n2-c1cccc(Cl)c1	none
Cn1c(N2CCC(C(N)=O)CC2)nc2c1c(=O)n(Cc1ccc(Cl)cc1)c(=O)n2C	none
CCOC(=O)c1c(S(=O)(=O)N2CCN(c3ccc(C(C)=O)cc3)CC2)c(C)n(C)c1C	none
O=C(NCc1ccc(Cl)c(Cl)c1)C1CCCC1	none (no result: NALP1 yeast inh)
Cc1ccc(OCC(=O)N(c2ccccn2)C2CCCCC2)c(C)c1	NALP1 yeast inh 44
CC(=O)N(CN1C(=O)c2ccccc2C1=O)c1cccc(C)c1	none

Compound activity: PubChem BioAssay, several laboratories
